Laboratory results published in ChEMBL document CHEMBL1136530, “Synthesis, stereochemical assignment and biological activity of a novel series of C-4" modified aza-macrolides” (2003).
≈ marks a conversion by molar mass, not a printed value.

Tests used:
Format in all cases: functional
Escherichia coli = assay: Minimum inhibitory concentration against Escherichia coli
Mus musculus = assay: In vivo effective dose against Pasteurella multocida infection in mouse
Method in brief: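 Mice infected with P. multocida serotype 5A. Subcutaneous dosing 0.5 h post-infection at 5 to 80 mg/kg. ED50 calculated from the number of mice surviving four days after infection.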

Pasteurella multocida = assay: Minimum inhibitory concentration against Pasteurella multocida
Method in brief: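 P. multocida strain 59A0067 (turkey origin), grown overnight on BHI plates; colonies in saline at OD625 0.09 (0.5 McFarland), diluted 1:100 in BHI broth. Two-fold serial dilutions in BHI microdilution, about 5×10⁵ cfu/mL final, 37 °C for 18 h. MIC is the lowest concentration with A600 ≤ 0.025.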

SMILES | MIC (Escherichia coli) [µg/mL] | MIC (Pasteurella multocida) [µg/mL] | ED50 (Mus musculus) [mg/kg]
C=C[C@@]1(O)[C@H](C)O[C@@H](O[C@H]2[C@H](C)[C@@H](O[C@@H]3O[C@H](C)C[C@H](N(C)C)[C@H]3O)[C@](C)(O)C[C@@H](C)CN[C@H](C)[C@@H](O)[C@](C)(O)[C@@H](CC)OC(=O)[C@@H]2C)C[C@@]1(C)OC | 1.56 (≈ 2.05 µM) | 0.2 (≈ 0.263 µM) | 66
CC#C[C@@]1(O)[C@H](C)O[C@@H](O[C@H]2[C@H](C)[C@@H](O[C@@H]3O[C@H](C)C[C@H](N(C)C)[C@H]3O)[C@](C)(O)C[C@@H](C)CN[C@H](C)[C@@H](O)[C@](C)(O)[C@@H](CC)OC(=O)[C@@H]2C)C[C@@]1(C)OC | 1.56 (≈ 2.02 µM) | 0.2 (≈ 0.259 µM) | 21
CC[C@H]1OC(=O)[C@H](C)[C@@H](O[C@H]2C[C@@](C)(OC)[C@@](O)(c3cccnc3)[C@H](C)O2)[C@H](C)[C@@H](O[C@@H]2O[C@H](C)C[C@H](N(C)C)[C@H]2O)[C@](C)(O)C[C@@H](C)CN[C@H](C)[C@@H](O)[C@]1(C)O | 3.13 (≈ 3.85 µM) | 0.39 (≈ 0.48 µM) | > 40
CC#C[C@@]1(O)[C@H](C)O[C@@H](O[C@H]2[C@H](C)[C@@H](O[C@@H]3O[C@H](C)C[C@H](N(C)C)[C@H]3O)[C@](C)(O)C[C@@H](C)CN(C)[C@H](C)[C@@H](O)[C@](C)(O)[C@@H](CC)OC(=O)[C@@H]2C)C[C@@]1(C)OC | 1.56 (≈ 1.98 µM) | 0.2 (≈ 0.254 µM) | 42
CC[C@H]1OC(=O)[C@H](C)[C@@H](O[C@H]2C[C@@](C)(OC)[C@@](O)(c3cccs3)[C@H](C)O2)[C@H](C)[C@@H](O[C@@H]2O[C@H](C)C[C@H](N(C)C)[C@H]2O)[C@](C)(O)C[C@@H](C)CN[C@H](C)[C@@H](O)[C@]1(C)O | 3.13 (≈ 3.83 µM) | 0.78 (≈ 0.955 µM) | > 80
CC[C@H]1OC(=O)[C@H](C)[C@@H](O[C@H]2C[C@@](C)(OC)[C@@](O)(CCCOC)[C@H](C)O2)[C@H](C)[C@@H](O[C@@H]2O[C@H](C)C[C@H](N(C)C)[C@H]2O)[C@](C)(O)C[C@@H](C)CN[C@H](C)[C@@H](O)[C@]1(C)O | 0.78 (≈ 0.966 µM) | 0.2 (≈ 0.248 µM) | 49
CC[C@H]1OC(=O)CC(O)[C@H](C)[C@@H](OC2O[C@H](C)[C@@H](O)[C@H](N(C)C)[C@H]2O)[C@@H](CCN2C[C@H](C)C[C@H](C)C2)CC(C)C(=O)/C=C/C(C)=C/[C@@H]1CO[C@@H]1O[C@H](C)[C@@H](O)[C@@H](OC)[C@H]1OC (stereo partly drawn) | 50 (≈ 57.5 µM) | 0.78 (≈ 0.897 µM) | –
CC[C@H]1OC(=O)[C@H](C)[C@@H](O[C@H]2C[C@@](C)(OC)[C@](C)(O)[C@H](C)O2)[C@H](C)[C@@H](O[C@@H]2O[C@H](C)C[C@H](N(C)C)[C@H]2O)[C@](C)(O)C[C@@H](C)CN(C)[C@H](C)[C@@H](O)[C@]1(C)O | 0.78 (≈ 1.02 µM) | 0.1 (≈ 0.131 µM) | 26

More lines, main results first:

MIC (Escherichia coli) [µg/mL] | MIC (Pasteurella multocida) [µg/mL] | SMILES | ED50 (Mus musculus) [mg/kg]
1.56 (≈ 2.04 µM) | 0.2 (≈ 0.262 µM) | CC[C@H]1OC(=O)[C@H](C)[C@@H](O[C@H]2C[C@@](C)(OC)[C@@](O)(CC)[C@H](C)O2)[C@H](C)[C@@H](O[C@@H]2O[C@H](C)C[C@H](N(C)C)[C@H]2O)[C@](C)(O)C[C@@H](C)CN[C@H](C)[C@@H](O)[C@]1(C)O | 61
6.25 (≈ 7.12 µM) | 0.39 (≈ 0.444 µM) | CC[C@H]1OC(=O)[C@H](C)[C@@H](O[C@H]2C[C@@](C)(OC)[C@@](O)(c3cc4ccccc4n3C)[C@H](C)O2)[C@H](C)[C@@H](O[C@@H]2O[C@H](C)C[C@H](N(C)C)[C@H]2O)[C@](C)(O)C[C@@H](C)CN(C)[C@H](C)[C@@H](O)[C@]1(C)O | > 40
3.13 (≈ 3.62 µM) | 0.2 (≈ 0.231 µM) | CC[C@H]1OC(=O)[C@H](C)[C@@H](O[C@H]2C[C@@](C)(OC)[C@@](O)(c3cc4ccccc4n3C)[C@H](C)O2)[C@H](C)[C@@H](O[C@@H]2O[C@H](C)C[C@H](N(C)C)[C@H]2O)[C@](C)(O)C[C@@H](C)CN[C@H](C)[C@@H](O)[C@]1(C)O | > 40
3.13 (≈ 4.19 µM) | 0.1 (≈ 0.134 µM) | CC[C@H]1OC(=O)[C@H](C)[C@@H](O[C@H]2C[C@@](C)(OC)[C@]3(CO3)[C@H](C)O2)[C@H](C)[C@@H](O[C@@H]2O[C@H](C)C[C@H](N(C)C)[C@H]2O)[C@](C)(O)C[C@@H](C)CN[C@H](C)[C@@H](O)[C@]1(C)O | –
0.78 (≈ 1.04 µM) | < 0.1 | CC[C@H]1OC(=O)[C@H](C)[C@@H](O[C@H]2C[C@@](C)(OC)[C@](C)(O)[C@H](C)O2)[C@H](C)[C@@H](O[C@@H]2O[C@H](C)C[C@H](N(C)C)[C@H]2O)[C@](C)(O)C[C@@H](C)CN[C@H](C)[C@@H](O)[C@]1(C)O | 28
1.56 (≈ 2.09 µM) | < 0.1 | CC[C@H]1OC(=O)[C@H](C)[C@@H](O[C@H]2C[C@@](C)(OC)[C@@]3(CO3)[C@H](C)O2)[C@H](C)[C@@H](O[C@@H]2O[C@H](C)C[C@H](N(C)C)[C@H]2O)[C@](C)(O)C[C@@H](C)CN[C@H](C)[C@@H](O)[C@]1(C)O | 31
3.13 (≈ 3.94 µM) | 0.1 (≈ 0.126 µM) | CC[C@H]1OC(=O)[C@H](C)[C@@H](O[C@H]2C[C@@](C)(OC)[C@@](O)(CSC)[C@H](C)O2)[C@H](C)[C@@H](O[C@@H]2O[C@H](C)C[C@H](N(C)C)[C@H]2O)[C@](C)(O)C[C@@H](C)CN[C@H](C)[C@@H](O)[C@]1(C)O | 44
